Test results from ChEMBL document CHEMBL4422614 (Eur J Med Chem, 2019).
Activity calls are given as the source filed them. The calls are words filed in the database; no cut-off is given here.

How the values were obtained:
[1] = Toxicity in amyloid beta (25 to 35 residues) induced C57BL/6J mouse model of Alzheimer's disease assessed as loss of body weight at 30 mg/kg/day, ig administered for 26 consecutive days; type: organism-based; settings: in vivo, po
Procedure, shortened: (§1)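 Mice were randomized into 7 groups. All except sham got an ICV injection of Aβ25-35 (3 nmol); sham got the same volume of saline ICV. Dosing was intragastric daily for 26 days, with 0.5% CMC-Na as vehicle for sham and model. Body weight, diarrhea and emesis-like behavior were monitored.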

[2] = Hepatotoxicity in C57BL/6 mouse assessed as tissue damage up to 2000 mg/kg, ig after 14 days by microscopic analysis; type: toxicity, organism-based; settings: in vivo, po, 336 h
Procedure, shortened: (§2)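 Mice given a single intragastric dose of test compound at various dosages, then observed for 14 days for death and abnormal behaviour. On day 14, animals were sacrificed and heart, liver, lungs and kidneys examined.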

[3] = Acute Toxicity in C57BL/6 mouse assessed as mouse mortality up to 2000 mg/kg, ig measured over 14 days; type: organism-based; settings: in vivo, po, 336 h; procedure, shortened: as §2
[4] = Toxicity in amyloid beta (25 to 35 residues) induced C57BL/6J mouse model of Alzheimer's disease assessed as diarrhea at 30 mg/kg/day, ig administered for 26 consecutive days; type: organism-based; settings: in vivo, po; procedure, shortened: as §1
[5] = Toxicity in amyloid beta (25 to 35 residues) induced C57BL/6J mouse model of Alzheimer's disease assessed as emesis at 30 mg/kg/day, ig administered for 26 consecutive days; type: organism-based; settings: in vivo, po; procedure, shortened: as §1
[6] = Metal chelating activity of the compound assessed as formation of ferrous-compound complex at 50 uM after 30 mins by UV-vis spectrophotometric analysis
Procedure, shortened: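 UV-vis absorption spectra of compound (50 µM) were recorded in HEPES buffer alone and with 50 µM CuSO4, ZnCl2, FeSO4 or FeCl3, and spectral changes were assessed.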

[7] = Metal chelating activity assessed as inhibition of Cu(II)/ascorbate-induced ROS production by measuring […] level at 10 uM by fluorescence assay
Procedure, shortened: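 A Cu-ascorbate redox system in PBS (pH 7.4) at 37 °C, with Cu(II) 5 µM, ascorbate 150 µM and coumarin-3-carboxylic acid 50 µM as the hydroxyl radical trap. Compound was pre-incubated 10 min before ascorbate was added. Fluorescence of 7-hydroxy-CCA (ex 395, em 450 nm) was read every 30 s for 15 min.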

[8] = Acute Toxicity in C57BL/6 mouse lung assessed as tissue damage up to 2000 mg/kg, ig after 14 days by microscopic analysis; type: organism-based; settings: in vivo, po, 336 h; procedure, shortened: as §2
Mus musculus [9] = experiment: Cognition enhancement activity in amyloid beta (25 to 35 residues) induced C57BL/6J mouse model of Alzheimer's disease assessed as increase in number of virtual platform crossing at 30 mg/kg/day, ig administered for 26 consecutive days by Morris water maze test; type: functional, organism-based; procedure, shortened: as §1
[10] = Nephrotoxicity in C57BL/6 mouse assessed as tissue damage up to 2000 mg/kg, ig after 14 days by microscopic analysis; type: toxicity, organism-based; settings: in vivo, po, 336 h; procedure, shortened: as §2
[11] = Metal chelating activity assessed as inhibition of Cu(II)-induced amyloid beta (1 to 42 residues) aggregation at 25 uM after 24 hrs by TEM assay
Procedure, shortened: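 Samples were prepared as for the ThT assay. 10 µL aliquots were applied to carbon-coated copper grids for 2 min, then stained with 3% phosphotungstic acid for 2 min and imaged by transmission electron microscopy.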

Mus musculus [12] = experiment: Neuroprotection in C57BL/6J mouse model of amyloid beta (25 to 35 residues) induced Alzheimer's disease assessed as reduction in ratio of apoptotic neuron in CA1 hippocampus region at 30 mg/kg/day, ig administered for 26 consecutive days by hematoxylin and eosin staining-based light microscopic analysis (reference value: 40.6 +/- 12.5%); type: ADME, organism-based; design: scale not given: the % may be the effect or the level left; settings: in vivo, po
Procedure, shortened: (§3)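 Hippocampal CA1, CA3 and DG neurons were stained with H&E after the Aβ25-35 ICV model and 26-day intragastric dosing. Denatured cell index = denatured cells/total cells, n = 5. Values are mean ± SD, two-way ANOVA versus model.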

[13] = Drug metabolism in Sprague-Dawley rat liver microsomes assessed as metabolic rate up to 180 mins in presence of NADPH by UV-based LC-MS/MS analysis; type: ADME, Microsome; settings: 3 h
[14] = Acute Toxicity in C57BL/6 mouse lung assessed as abnormal changes up to 2000 mg/kg, ig after 14 days by microscopic analysis; type: organism-based; settings: in vivo, po, 336 h; procedure, shortened: as §2
[15] = Metal chelating activity assessed as inhibition of Cu2+-induced amyloid beta (1 to 42 residues) aggregation at 25 uM after 24 hrs by thioflavin-T fluorescence assay (reference value: 156%); design: scale not given: the % may be the effect or the level left
Procedure, shortened: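 Aβ1-42 was incubated with Cu(II) (CuSO4) with or without compound, and thioflavin T fluorescence was read. The Aβ-alone signal was set as 100%. Mean ± SD of three independent experiments.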

Mus musculus [16] = experiment: Cognition enhancement activity in amyloid beta (25 to 35 residues) induced C57BL/6J mouse model of Alzheimer's disease assessed as swimming speed at 4 mg/kg/day, ig administered for 26 consecutive days by Morris water maze test (reference value: 15.6 +/- 2.4 cm/sec); type: functional; procedure, shortened: as §1
[17] = Hepatotoxicity in C57BL/6 mouse assessed as abnormal changes up to 2000 mg/kg, ig after 14 days by microscopic analysis; type: toxicity, organism-based; settings: in vivo, po, 336 h; procedure, shortened: as §2
in vitro [18] = settings: PAMPA
Mus musculus [19] = experiment: Cognition enhancement activity in amyloid beta (25 to 35 residues) induced C57BL/6J mouse model of Alzheimer's disease assessed as swimming path length in virtual platform at 30 mg/kg/day, ig administered for 26 consecutive days by Morris water maze test (10.2 +/- 3.2 cm); type: functional; procedure, shortened: as §1
[20] = Cardiotoxicity in C57BL/6 mouse assessed as tissue damage up to 2000 mg/kg, ig after 14 days by microscopic analysis; type: toxicity, organism-based; settings: in vivo, po, 336 h; procedure, shortened: as §2
[21] = Antioxidant activity assessed as trolox equivalent of AAPH-induced radical scavenging activity at 10 to 20 uM preincubated for 10 mins followed by AAPH addition measured every minute for 120 mins by ORAC fluorescein assay; type: functional
Procedure, shortened: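 ORAC values are expressed as trolox equivalents, mean ± SD of three independent experiments.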

Mus musculus [22] = experiment: Cognition enhancement activity in amyloid beta (25 to 35 residues) induced C57BL/6J mouse model of Alzheimer's disease assessed as decrease in escape latancy at 30 mg/kg/day, ig administered for 26 consecutive days by Morris water maze test; type: functional, organism-based; procedure, shortened: as §1
Mus musculus [23] = experiment: Neuroprotection in amyloid beta (25 to 35 residues) induced C57BL/6J mouse model of Alzheimer's disease assessed as reduction in ratio of apoptotic neuron in CA3 hippocampus region at 30 mg/kg/day, ig administered for 26 consecutive days by hematoxylin and eosin staining-based light microscopic analysis (reference value: 80.2 +/- 8.6%); type: ADME, organism-based; design: scale not given: the % may be the effect or the level left; settings: in vivo, po; procedure, shortened: as §3
in vitro [24] = settings: Sprague-Dawley, rat, liver microsomes
[25] = Acute Toxicity in C57BL/6 mouse up to 2000 mg/kg, ig measured every 14 days; type: organism-based; settings: in vivo, po, 336 h; procedure, shortened: as §2
Mus musculus [26] = experiment: Cognition enhancement activity in amyloid beta (25 to 35 residues) induced C57BL/6J mouse model of Alzheimer's disease assessed as swimming time in effective region at 30 mg/kg/day, ig administered for 26 consecutive days by Morris water maze test (4.3 +/- 1.3 sec); type: functional; procedure, shortened: as §1

With COc1ccc(C(=O)Nc2ccc(O)c3ncccc23)cc1OC1CCCC1.Cl the Activity [1] was “Non-Toxic”, the Activity [2] was “Non-Toxic” and the Activity [3] was “Non-Toxic”. The Activity [4] was “Non-Toxic”, the Activity [5] was “Non-Toxic” and the Activity [6] was “Active”. The Activity [7] was “Active”, the Activity [8] was “Non-Toxic” and the Activity (Mus musculus [9]) was “Active”. The Activity [10] was “Non-Toxic”, the Activity [11] was “Active” and the Activity (Mus musculus [12]) was 13.8%. The K [13] was 0.0134 min⁻¹, the Activity [14] was “Non-Toxic” and the Activity [15] was 51%. For the same molecule, the Activity (Mus musculus [16]) was 15.3 cm/s, the Activity [17] was “Non-Toxic” and the Papp at 10 h, 100 ug/ml (in vitro [18]) was 5.9 ×10⁻⁶ cm/s. For the same molecule, the Activity (Mus musculus [19]) was 18 cm, the Activity [20] was “Non-Toxic” and the Activity [21] was 0.63 equiv. For the same molecule, the Activity (Mus musculus [22]) was “Active”, the Activity (Mus musculus [23]) was 37.1% and the half-life (in vitro [24]) was 51.7 min. For the same molecule, the Activity [25] was “Non-Toxic” and the Time (Mus musculus [26]) was 6.1 s.
